Legend:
[1] = tested on: Trypanosoma cruzi; assay: Antitrypanosomal activity against amastigote stage of Trypanosoma cruzi Y infected in human U2OS cells after 96 hrs by Draq5 staining-based high content screening assay; format: functional, cell-based
Summary of the method: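 U2OS cells (700/well, high glucose DMEM + 10% heat-inactivated FBS) seeded and incubated 24 h at 37 °C/5% CO2. Infected next day with 2800 Y strain trypomastigotes from LLC-MK2 cultures in low glucose DMEM + 2% FBS. Compounds added on day 3 as 15-point 2-fold dilutions, 1% DMSO final, top 200 µM. After 96 h, fixed in 4% paraformaldehyde, 5 µM Draq5 stain, imaged. Infection ratio normalized to infected/uninfected DMSO controls. EC50 from sigmoidal variable-slope fit. Duplicate wells, three independent experiments.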

[2] = Selectivity index, ratio of CC50 for human U2OS cells infected with amastigote stage of Trypanosoma cruzi Y to EC50 for amastigote stage of Trypanosoma cruzi Y; format: toxicity, cell-based; settings: U2OS cells infected with Trypanosoma cruzi Y amastigotes, read-out: Ratio CC50/EC50
Summary of the method: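 S.I. = CC50/EC50 from the infected U2OS high-content assay. When CC50 could not be calculated, S.I. = highest tested concentration/EC50.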

[3] = Cytotoxicity against non-infected human U2OS cells assessed as decrease in number of cells after 96 hrs by Draq5 staining-based high content screening assay; format: toxicity, cell-based
Summary of the method: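 Separate plate with non-infected U2OS cells (700/well, DMEM + 10% FBS) and compounds in 15-point 2-fold dilutions, top 200 µM, 1% DMSO final. After 96 h, fixed with 4% paraformaldehyde, stained with 5 µM Draq5, cells counted by imaging. CC50 from sigmoidal variable-slope curve fitting.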

[4] = Cytotoxicity against human U2OS cells infected with amastigote stage of Trypanosoma cruzi Y assessed as decrease in number of cells after 96 hrs by Draq5 staining-based high content screening assay; format: toxicity, cell-based; settings: U2OS cells infected with Trypanosoma cruzi Y amastigotes
Summary of the method: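 Run on the same infected U2OS plates as the antiparasitic read (700 cells/well, 2800 Y strain trypomastigotes, compounds from day 3, 15-point 2-fold dilutions, top 200 µM, 1% DMSO final). Cells fixed after 96 h with 4% paraformaldehyde and stained with 5 µM Draq5. Total cell count compared with DMSO-treated infected controls. CC50 = concentration giving 50% cell number, from sigmoidal variable-slope fit. Three independent experiments.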

Which results are given for `NC(=O)NN=C(Cn1cncn1)c1ccc(F)cc1F`?
EC50 [1]: 63.1 µM; Emax [1]: 96.6%; selectivity ratio [2]: > 3.1; Activity [3]: Non-Toxic

Which EC50 [1] does the source give for `O=C(Cn1cncn1)c1ccc(F)cc1F` here?
The EC50 was 144 µM.

What about the Emax [1] of the same compound?
Its Emax is 68.7%.

What about the selectivity ratio [2] of the same compound?
The selectivity ratio was > 1.4.

And the Activity [3]?
Its Activity is “Non-Toxic”.

What does the source list for `CC1CS(=O)(=O)CCN1/N=C/c1ccc([N+](=O)[O-])o1` (stereo unspecified) [NIFURTIMOX]?
EC50 [1]: 0.34 µM; Emax [1]: 102%; CC50 at 96 h [4]: 26.8 µM; selectivity ratio [2]: 78.9

Which results are given for `NC(=O)NN=C(Cn1cnc([N+](=O)[O-])n1)c1ccc(F)cc1F`?
EC50 [1]: 101 µM; Emax [1]: 95.2%; selectivity ratio [2]: > 2; Activity [3]: Non-Toxic

Which EC50 [1] does the source give for `NC(=S)NN=C(Cn1cnc([N+](=O)[O-])n1)c1ccc(F)cc1F` here?
Its EC50 is 21.6 µM.

What about the Emax [1] of the same compound?
Its Emax is 92.8%.

And the selectivity ratio [2]?
Its selectivity ratio is > 9.27.

What about the Activity [3] of the same compound?
The Activity was “Non-Toxic”.

With `O=C(Cn1ccnc1[N+](=O)[O-])NCc1ccccc1` [BENZNIDAZOLE] as the compound, how does the EC50 [1] read?
Its EC50 is 3.96 µM.

And the Emax [1]?
The Emax was 104%.

And the selectivity ratio [2]?
Its selectivity ratio is > 101.

With `NC(=S)NN=C(Cn1cncn1)c1ccc(F)cc1F` as the compound, how does the EC50 [1] read?
Its EC50 is 15.4 µM.

What about the Emax [1] of the same compound?
Its Emax is 95.2%.

And the selectivity ratio [2]?
Its selectivity ratio is > 13.

And the Activity [3]?
Its Activity is “Non-Toxic”.

Which EC50 [1] does the source give for `O=C(Cn1cnc([N+](=O)[O-])n1)c1ccc(F)cc1F` here?
The EC50 was 5.53 µM.

And the Emax [1]?
The Emax was 87%.

And the selectivity ratio [2]?
Its selectivity ratio is > 36.

And the Activity [3]?
Its Activity is “Non-Toxic”.

Reference: ChEMBL document CHEMBL3860031, “Design, synthesis and antitrypanosomal activity of some nitrofurazone 1,2,4-triazolic bioisosteric analogues” (Eur J Med Chem, 2016)
